Screening data: PubChem, several laboratories
This is a sample that favours compounds with a hit; in the whole collection about 1.3% have one here.
SKN-1 block: blocks SKN-1 activity in C. elegans; C. elegans VP596 Pgst-4::GFP/RFP ratio, acrylamide-induced, 24 h; inhibition, % at 21.8 µM; 360,000 compounds, 0.49% hits; AID 624304;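 active means interference check ratio from 0.5 to 1.5 plus GFP to RFP signal ratio inhibition reaching or exceeding a fixed threshold, cut at about 30% in these data, passing the limit was not always enough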
DAGLB inh: diacylglycerol lipase beta (human) inhibition; HEK293T DAGLB membrane lysate, EnzChek fluorogenic substrate; inhibition, % at 5.17 µM; 340,000 compounds, 0.059% hits; in the data active means inhibition above about 34%;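 further: 0% = enzyme with vehicle and 100% = wells lacking enzyme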
FAS-TE inh: FAS thioesterase (human) inhibition. P49327. recombinant FAS-TE, OMFH fluorogenic substrate, fluorescence endpoint. inhibition, % at 15 µM. 360,000 compounds, 0.67% hits;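 active means compounds whose normalised, plate-corrected inhibition of enzyme fluorescence in the single-dose primary screen is 50% or more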;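 further: 0% = DMSO with enzyme and 100% = substrate without enzyme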
hiPSC survival: enhancers of human iPSC single-cell survival. survival enhancement, % at 20 µM. 360,000 compounds, 0.044% hits. hiPSC single-cell survival, ATPlite luminescence; 100% = ROCK inhibitor wells, 0% = DMSO. AID 602274; in the data active means survival enhancement above about 18%;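 further: cells exposed to compounds for 16 hours before the ATP read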
MT1-MMP act inh: blocks activation of human MT1-MMP. P50281. HT1080 RFP-PRO-GFP cells, GFP/RFP ratio fluorescence, overnight; percent of plate control window, DMSO zero. GFP/RFP ratio change, % at 20 µM. 360,000 compounds, 0.061% hits. AID 651647;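 active means GFP/RFP ratio change of at least 30% with cell ATP level not reduced by more than half and red fluorescence within 50% of control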
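Compound: 20 µM single dose, 1% DMSO / System: HT1080 RFP-PRO-GFP cells / Controls: DMSO and RFP-L50D-GFP cell wells / Read-out basis: GFP/RFP fluorescence ratio / Schedule: overnight compound exposure at 37 °C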
FAS-TE conf: confirmation of human fatty acid synthase thioesterase inhibitors; inhibition, % at 15 µM; shares compounds with FAS-TE inh; recombinant FAS-TE, OMFH fluorogenic substrate, fluorescence; AID 624325; 2,300 compounds, 45% hits;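 active means compounds inhibiting the enzyme by at least 50% at 15 µM in any one of the replicates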;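 further: 0% = enzyme with DMSO only and 100% = wells lacking enzyme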
Active calls of the source: *; / = not tested or not shown.

SMILES	SKN-1 block	DAGLB inh	FAS-TE inh	hiPSC survival	MT1-MMP act inh	FAS-TE conf
CCn1cc(C(=O)NCc2ccc3c(c2)OCO3)c(=O)c2cc(S(=O)(=O)N3CCOCC3)ccc21	-14	2	6	2	2	/
CCn1c(SCC(=O)OC(C)C)nnc1-c1ccccc1OC	-8	2	-5	0	-3	/
C=CCOc1c(Br)cc(/C=N/Nc2ccc(C(=O)O)cc2)cc1OCC	11	5	54*	4	0	72*
COC(=O)C1(C(=O)OC)C[C@H](/C=C/c2ccccc2)N(Cc2ccccc2OC)[C@@H]1c1ccc(F)cc1	6	/	/	/	-2	/
O=[N+]([O-])c1ccc(Sc2n[nH]c(-c3ccc(Cl)cc3Cl)n2)nc1	-17	-1	63*	3	3	60*
O=C(NC12CC3CC(CC(C3)C1)C2)c1cc([N+](=O)[O-])ccc1Cl	14	-2	59*	1	-1	26
Cc1ccc(N2C(=O)N3[C@H]4c5ccccc5OC[C@@H]4[C@@H](c4ccccc4)[C@@]3(C)C2=O)cc1	2	-11	55*	-3	-3	30
CCn1c2ccccc2c2cc(NC(=O)C3CCN(S(=O)(=O)c4cccs4)CC3)ccc21	2	2	66*	2	7	25
COc1cccc(-n2c(CN3CCN(c4ccccn4)CC3)nc3ccc([N+](=O)[O-])cc3c2=O)c1	-4	1	81*	0	-3	81*
O=C(COC(=O)CCc1ccccc1)Nc1cc([N+](=O)[O-])ccc1F	13	-1	73*	0	3	67*
Cc1cc([N+](=O)[O-])ccc1NC(=O)CN1C2CCC1CC(NC(=O)NC13CC4CC(CC(C4)C1)C3)C2 (centres undefined)	-5	1	51*	0	-1	11
CCCSc1cc(NCCOC(=O)CCC)c([N+](=O)[O-])c2nonc12	1	-1	51*	-1	0	58*
CC(=O)Cn1nnc2sc3c(c2c1=O)CCC(C(C)(C)C)C3 (centres undefined)	-2	-6	6	-1	-2	/
N#Cc1cccc(NC(=O)c2cc(C3CCCCN3C(=O)c3cccs3)on2)c1 (centres undefined)	13	/	7	0	-3	/
Cc1ccc(S(=O)(=O)/N=C(\Sc2ccccc2)c2ccccc2)cc1	-23	-1	63*	-2	2	51*
O=C(Nc1ccc2c(c1)OCCO2)C(C1CC1)N1CCN(c2ccc(C(F)(F)F)cn2)CC1 (centres undefined)	-1	/	26	-2	4	/
CCN(C(=O)Cn1ccc(C(F)(F)F)n1)c1c(N)n(Cc2ccccc2)c(=O)[nH]c1=O	4	-5	-8	-2	-1	/
CCOC(=O)c1c2c3c(cccc3[nH]c1=O)C(=O)c1ccccc1-2	8	0	-5	1	-10	/
O=c1oc(-c2ccccc2Br)nc2ccccc12	1	-8	61*	0	3	53*
O=[N+]([O-])c1ccc(COc2ccc(CN3CCOCC3)cc2)cc1	32	0	-1	-2	11	/
COc1cccc(-n2c(CN3CCN(c4cccc(C)c4)C(C)C3)nc3ccc([N+](=O)[O-])cc3c2=O)c1 (centres undefined)	1	-6	80*	-2	-5	20
